Assay outcomes (PubChem BioAssay)
M5 PAM: positive allosteric modulators of human muscarinic M5 receptor; P08912; CHO-K1 hM5, Fluo-8 calcium, ACh EC20 PAM; 0% = ACh EC20, 100% = ACh EC100; activation, % at 3 µM; 0.3% of 360,000 active; AID 624038;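 active means activation above the run cutoff, the mean activation of all test compounds plus 3 SD, cut at about 18% in these data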
Target sequence (P08912 whole entry, looked up): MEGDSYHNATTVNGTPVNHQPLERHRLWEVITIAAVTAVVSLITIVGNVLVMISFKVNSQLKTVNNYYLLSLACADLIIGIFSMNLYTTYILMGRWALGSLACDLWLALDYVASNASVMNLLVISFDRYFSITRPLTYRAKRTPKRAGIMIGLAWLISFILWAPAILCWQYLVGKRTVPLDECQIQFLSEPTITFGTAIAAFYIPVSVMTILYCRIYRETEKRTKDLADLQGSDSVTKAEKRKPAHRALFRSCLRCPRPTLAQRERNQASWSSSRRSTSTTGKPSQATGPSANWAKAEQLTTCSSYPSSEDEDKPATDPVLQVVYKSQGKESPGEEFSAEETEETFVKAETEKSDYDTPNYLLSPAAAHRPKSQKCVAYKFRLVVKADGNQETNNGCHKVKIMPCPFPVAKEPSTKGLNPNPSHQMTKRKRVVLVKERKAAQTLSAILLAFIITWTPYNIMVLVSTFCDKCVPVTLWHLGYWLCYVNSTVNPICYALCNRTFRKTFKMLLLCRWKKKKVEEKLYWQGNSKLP
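System: CHO-K1 cell line with stable human muscarinic M5 receptor expression | Also added: EC20 acetylcholine as agonist stimulus | Compound: One concentration, 3 µM final (nominal) | Timing: Fluo-8 loading 80 min at 37 °C plus 30 min room temperature | Measured by: Fluo-8 calcium dye fluorescence, kinetic read | Read-out basis: % activation, ACh-normalized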
M4 ag: agonists of human muscarinic M4 receptor (CHRM4); P08173; CHO-K1 hM4/Gqi5, Fluo-8 calcium fluorescence; vehicle 0%, full acetylcholine response 100%; activation, % at 3 µM; 0.14% of 360,000 active;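 active means activation above the run mean over all test wells plus 3 SD, cut at about 32% in these data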;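 further: peak over basal fluorescence ratio per well then scaled between controls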
CHRM5 antagonist: CHRM5 antagonism in calcium assay; AID 624040; CHO-hM5 cells, Fluo-8 calcium fluorescence, ACh EC80; inhibition, % at 3 µM; 0.59% of 360,000 active; P08912;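 active means inhibition above a per-plate cutoff, the mean of that plate's test compounds plus 3 SD, cut at about 27% in these data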
M4 antag: CHRM4 antagonism in calcium assay. CHO-hM4 cells, ACh EC80, Fluo-8 calcium fluorescence. inhibition, % at 3 µM. 0.73% of 360,000 active. AID 624125;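 active means inhibition above its plate's cutoff, the mean inhibition of sample wells plus 3 SD, cut at about 27% in these data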
M4 PAM: CHRM4 positive allosteric modulation | 0.4% of 360,000 active | activation, % at 3 µM | P08173 | AID 624126 | CHO-K1 hM4/Gqi5, Fluo-8 calcium fluorescence, ACh EC20; 0% = ACh EC20, 100% = maximal ACh;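 active means activation above its plate's cutoff, the mean activation of sample wells plus 3 SD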
M5 ag: agonists of human muscarinic M5 receptor (CHRM5); P08912; CHO-K1 hM5 cells, Fluo-8 calcium fluorescence; 0% DMSO wells, 100% maximal acetylcholine response; activation, % at 3 µM; 0.19% of 360,000 active;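 active means activation above the run's mean over test compounds plus 3 SD, cut at about 23% in these data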;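 further: signal is peak over basal fluorescence ratio across the kinetic read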
Large screens that a line does not name were inactive. Rows were chosen to be rich in hits. Some 1.9% of all compounds tested hit in one or more screens of this group.

Cc1cccc(OCc2nc(C#N)c(N3CCCC3)o2)c1	M5 PAM 21
COc1ccc(-c2csc(NC(=O)c3ccccc3NS(=O)(=O)c3ccc(C)cc3)n2)cc1	CHRM5 antagonist 33
CN1CCC(=NNC(=O)CN(c2ccccc2)S(=O)(=O)c2ccccc2)CC1	none
CC(=O)N1CCN(Cc2nc(C(c3ccccc3)c3ccccc3)no2)CC1	none
Cn1c(NCCN2CCCC2)nc2cc(-c3cccc(C(F)(F)F)c3)sc2c1=O	none
Cc1sc2ncnc(NCC3COc4ccccc4O3)c2c1C (stereo not given)	CHRM5 antagonist 38, M4 antag 32
CC(=O)Nc1cccc(NC(=O)C2CCCN2C(=O)Nc2cccc(C)c2)c1 (stereo not given)	none
O=C(NCc1ccco1)c1nnc(Cc2ccc(Cl)cc2)o1	M4 antag 39.1
Cc1cc(/C=C2/SC(=S)N(c3ccc([N+](=O)[O-])cc3)C2=O)c(C)n1-c1cccnc1	none
CCCCOCCCNC(=O)C[C@@H]1C[C@@]2(C(=O)OCC)CCC=C2N(Cc2cccc3ccccc23)C1=O	none
Fc1ccc(/C=C2\CCCC3=C2Nc2ncnn2C3c2ccc(F)cc2)cc1 (stereo not given)	M4 antag 27.9
Cc1nc2ccc(NS(=O)(=O)c3ccc4c(c3)OCCO4)cc2s1	M4 antag 27.1
CCN1CCN(CCn2c(=S)[nH]c3cc4c(cc3c2=O)OCO4)CC1	CHRM5 antagonist 28.6
CC1CCN(S(=O)(=O)c2ccc(N=NC3=C(O)CC(C)(C)CC3=O)cc2)CC1	none
Cn1c(SCC(=O)N2CCOCC2)nc2cccnc21	M5 PAM 21
CC(C)(C)n1nnnc1C(c1ccnc2ccccc12)N1CCN(C/C=C/c2ccccc2)CC1 (stereo not given)	none
CN1/C(=C/C(=O)CSc2ccccc2C(=O)O)C(C)(C)c2ccccc21	none
O=C(CC[C@H]1O[C@@H](n2ccc(=O)[nH]c2=O)[C@H](O)[C@@H]1O)N[C@H](Cc1ccccc1)C(=O)NCc1ccc2c(c1)OCO2	none
C[N+]1(C)CCCC(OC(=O)C(O)(c2ccccc2)c2ccccc2)C1 (stereo not given)	CHRM5 antagonist 99, M4 antag 99
NC(=O)c1ccsc1NC(=O)c1cccs1	none
C=CC(=O)N=c1sc2ccccc2n1-c1ccccc1	none
CCC1=NN2C(=N)/C(=C/c3cc(C)n(Cc4ccccc4)c3C)C(=O)N=C2S1	M4 ag 53, M5 ag 24
O=C(NC(=S)NNC(=O)c1cccs1)c1ccco1	none
Cc1nc(N)c(C#N)c(-c2ccccc2Cl)c1C	M4 PAM 29
O=C(NCc1ccco1)C1c2ccccc2Oc2ccccc21	M4 antag 27
CCCCS(=O)(=O)c1sc2nc(C)cc(C)c2c1N	M5 PAM 21
COc1cc2c(cc1OC)CN(C(=O)CNS(=O)(=O)c1ccc(C)c(C)c1)CC2	M5 PAM 23.2, M4 PAM 29.8
CCOc1ccc(/C=C/[N+](=O)[O-])c2ccccc12	CHRM5 antagonist 86, M4 antag 40, M5 ag 54
COc1ccc(/C=C/C(=O)OCC(=O)Nc2cc(C(N)=O)cc(C(N)=O)c2)cc1	M5 PAM 18.1
CC(CC(=O)Nc1nnc(CC(C)(C)C)s1)c1ccccc1 (stereo not given)	M5 PAM 21.6
OCc1cccc(-c2csc(C(O)c3ccco3)n2)c1 (stereo not given)	none
CC(C)(C)C(=O)CC1(O)C(=O)N(Cc2ccc(Cl)cc2)c2ccccc21 (stereo not given)	M4 PAM 37.8
Cc1cc(C)n(-c2ccc([N+](=O)[O-])cc2)n1	none
O=[N+]([O-])c1c(Nc2ccccc2O)cc(Cl)c2nonc12	M4 antag 32.9
CC(C)=C[C@H]1C[C@H](C)[C@H]2CC[C@H](C)c3c(O[C@@H]4O[C@@H](C)[C@@H](O)[C@@H](O)[C@@H]4O)c(O)c(C)c1c32	none
OC(c1ccccc1)(c1ccccc1)C1CCN(CCCOc2ccc(F)cc2)CC1	CHRM5 antagonist 55.5, M4 antag 65.5
O=C(CCl)NC(Cc1ccccc1)C(=O)OCC(=O)c1ccc(-c2ccccc2)cc1 (stereo not given)	M4 antag 27.3
CCCCOCCCNC(=O)C[C@@H]1C[C@@]2(C(=O)OCC)CCCC=C2N(Cc2ccco2)C1=O	none
CCOc1ccc(C(=O)NCCCn2ccnc2)cc1	M5 PAM 18.1
O=C1/C(=C/c2cccc(Br)c2)SC(=S)N1CCC(=O)N(CCO)c1ccccc1	none
COc1ccc(C(=O)Nn2c(SCc3ccc([N+](=O)[O-])cc3)nc3ccccc3c2=O)cc1	M5 PAM 18
CCS(=O)(=O)N1CCN(c2ncnc3sc(C)c(C)c23)CC1	M4 PAM 21.3
Cc1ccc(N2CC(O)(c3cccs3)[N+]3=C2CCCC3)cc1 (stereo not given)	CHRM5 antagonist 42.4, M4 antag 40.4
CC1C(=O)N(Cc2cn(CC3CCCCC3)nn2)CCS(=O)(=O)N1Cc1ccc(-c2ccc(Cl)cc2)cc1 (stereo not given)	none
COc1cccc(-c2nc(C#N)c(N3CCN(C(=O)c4ccco4)CC3)o2)c1	M4 PAM 22
CCc1cccc(NC(=O)C2CCN(c3ncnc4sc(C)c(C)c34)CC2)c1	none
CC1(C(=O)Nc2cccc3cccnc23)CCN1Cc1ccccc1OC(F)F (stereo not given)	none
COc1cc(/C=C2\SC(=Nc3ccc(Cl)c(C(=O)O)c3)NC2=O)c(Br)c(Br)c1O	M4 ag 51, CHRM5 antagonist 43, M5 ag 190
CCCCNC(=O)CN(C1CCCCC1)S(C)(=O)=O	none
C[C@H]1CN([C@@H](C)CO)C(=O)c2cccc(NC(=O)Nc3ccc(C(F)(F)F)cc3)c2O[C@H]1CN(C)C	M5 PAM 20.5
N#Cc1c(Cc2cccc3ccccc23)nn(CCO)c1N	M4 PAM 24.7
CCC(=O)N1Cc2cc(C(=O)Nc3nccs3)nc(-c3cccc(-c4ccccc4OC)c3)c2[C@H]1CCO	M4 antag 27
O=C1N2CCCCC1(Sc1ccccc1)CCC2 (stereo not given)	none
O=[N+]([O-])c1ccccc1C=NNc1ccccc1	none
